Experimental data reported in ChEMBL document CHEMBL4376875, “Synthesis and Biological Evaluation of B-Cell Lymphoma 6 Inhibitors of N-Phenyl-4-pyrimidinamine Derivatives Bearing Potent Activities against Tumor Growth” (J Med Chem, 2020).
Calls of active or inactive are those of the source. The rule behind the calls is not given here.

Experiments:
SUD4 [1] = assay: Induction of apoptosis in human SUDHL4 cells assessed as early apoptotic cells at 2.5 uM incubated for 48 hrs by annexin V-FITC and propidium iodide staining based flow cytometry analysis (reference value: 2.62%); format: functional
SUD4 [2] = assay: Induction of apoptosis in human SUDHL4 cells assessed as early apoptotic cells at 0.625 uM incubated for 48 hrs by annexin V-FITC and propidium iodide staining based flow cytometry analysis (reference value: 2.62%); format: functional
Toledo [3] = assay: Effect on p53 mRNA expression in BCL6-negative human Toledo cells at 1.25 to 5 uM incubated for 24 hrs by RT-PCR analysis; format: functional, cell-based
Method in brief: (§1)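 Toledo cells (BCL6-independent) were exposed to 1.25, 2.50 or 5.00 μM for 24 h, then mRNA was collected. Target-gene transcripts were quantified by real-time quantitative PCR against vehicle control.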

Mus musculus [4] = assay: In vivo inhibition of GC formation in NP-CGG immunized C57BL/6 mouse assessed as splenic GC B cells (GL7+FAS+B220+) at 10 mg/kg, iv administered 3 days once for 12 days starting from 2 days after NP-CGG addition by flow cytometry (reference value: 1.97%); format: functional; set-up: scale not given: the % may be the effect or the level left
SUD4 [5] = assay: Antitumor activity against human SUDHL4 cells xenografted in SCID mouse assessed as reduction in tumor volume at 5 mg/kg, iv administered 3 days once for 15 days and measured every 3 days by caliper analysis; format: functional, organism-based
Method in brief: (§2)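 Male SCID mice, 6 weeks old, received 1 × 10⁷ SUDHL4 cells s.c. At about 100 mm³, mice were randomized (n = 7) to vehicle (20% 2-hydroxypropyl-β-cyclodextrin) or 5 or 10 mg/kg every 3 days i.v. for 15 days. Body weight and caliper volume (L × W² × 0.52) were recorded every 3 days. At sacrifice, tissues were fixed in 4% paraformaldehyde and paraffin-embedded for H&E or Ki67 IHC. Tumor mRNA was assayed by qPCR.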

Toledo [6] = assay: Effect on CD69 mRNA expression in BCL6-negative human Toledo cells at 1.25 to 5 uM incubated for 24 hrs by RT-PCR analysis; format: functional, cell-based; method in brief: as §1
OCI-Ly7 = assay: Antiproliferative activity against human OCI-LY7 cells assessed as reduction in cell viability incubated for 72 hrs by CCK8 assay; details: OCI-Ly7, 72 h
L02 = assay: Cytotoxicity against human LO2 cells assessed as reduction in cell viability incubated for 72 hrs by CCK8 assay; details: L02, 72 h
Mus musculus [7] = assay: Upregulation of CXCR4 mRNA expression in SCID mouse xenografted with human SUDHL4 cells at 5 to 10 mg/kg, iv administered 3 days once for 15 days by qPCR analysis; format: functional, organism-based; method in brief: as §2
[8] = Cytotoxicity against HAF cells assessed as reduction in cell viability incubated for 72 hrs by CCK8 assay; details: Homo sapiens
[9] = Toxicity in SCID mouse xenografted with human SUDHL4 cells assessed as adverse effect on lungs morphology at 5 to 10 mg/kg, iv administered 3 days once for 15 days by H and E staining analysis; format: organism-based; details: in vivo; method in brief: as §2
[10] = Metabolic stability in human liver microsomes assessed as half life; format: ADME, Microsome
Method in brief: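 Incubation with human liver microsomes. Intrinsic clearance was scaled to liver using 45 mg microsomal protein per g liver and 20 g liver per kg body weight. Half-life was also determined.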

Mus musculus [11] = species on record: Mus musculus; details: C57BL/6, 10 mg/kg
SUD4 [12] = assay: Antiproliferative activity against human SUDHL4 cells assessed as living cells and S phase cells at 1.25 uM incubated for 48 hrs by Edu based flow cytometry analysis (reference value: 48.3%)
Toledo [13] = assay: Effect on CXCR4 mRNA expression in BCL6-negative human Toledo cells at 1.25 to 5 uM incubated for 24 hrs by RT-PCR analysis; format: functional, cell-based; method in brief: as §1
SUD4 [14] = assay: Induction of apoptosis in human SUDHL4 cells assessed as late apoptotic cells at 1.25 uM incubated for 48 hrs by annexin V-FITC and propidium iodide staining based flow cytometry analysis (reference value: 1.39%); format: functional
Toledo [15] = assay: Effect on ATR mRNA expression in BCL6-negative human Toledo cells at 1.25 to 5 uM incubated for 24 hrs by RT-PCR analysis; format: functional, cell-based; method in brief: as §1
DOHH-2 = assay: Antiproliferative activity against human DOHH2 cells assessed as reduction in cell viability incubated for 72 hrs by CCK8 assay; details: DOHH-2, 72 h

Question: For COc1cc(Nc2nc(N3C[C@@H](C)N[C@@H](C)C3)ncc2F)ccc1NC(=O)c1ccc(C2=CCCC2)s1, which Activity (SUD4 [1]) is on record?
Answer: 5.91%

Question: What about the Activity (SUD4 [2]) of the same molecule?
Answer: 3.42%

Question: And the Activity (Toledo [3])?
Answer: inactive

Question: And the Activity (Mus musculus [4])?
Answer: 0.45%

Question: And the Activity (SUD4 [5])?
Answer: Active

Question: What about the Activity (Toledo [6]) of the same molecule?
Answer: inactive

Question: What about the IC50 (OCI-Ly7) of the same molecule?
Answer: 1620 nM

Question: What about the IC50 (L02) of the same molecule?
Answer: 13.1 µM

Question: What about the Activity (Mus musculus [7]) of the same molecule?
Answer: Active

Question: What about the IC50 [8] of the same molecule?
Answer: 26.4 µM

Question: And the Activity [9]?
Answer: Non-Toxic

Question: And the half-life [10]?
Answer: > 60 min

Question: And the inhibition (Mus musculus [11])?
Answer: Active

Question: And the Activity (SUD4 [12])?
Answer: 12.5%

Question: What about the Activity (Toledo [13]) of the same molecule?
Answer: inactive

Question: What about the Activity (SUD4 [14]) of the same molecule?
Answer: 12.5%

Question: And the Activity (Toledo [15])?
Answer: inactive

Question: What about the IC50 (DOHH-2) of the same molecule?
Answer: 1210 nM
